Results: ChEMBL document CHEMBL1275500, “Characterization of the new metallo-beta-lactamase VIM-13 and its integron-borne gene from a Pseudomonas aeruginosa clinical isolate in Spain” (Antimicrob Agents Chemother, 2008)
Converted amounts (≈) assume the structure as drawn.

Legend:
[1] = target: Beta-lactamase VIM-1 (Pseudomonas aeruginosa, UniProt Q9XAY4); assay: Inhibition of Pseudomonas aeruginosa VIM-1 beta-lactamase after 10 mins
Summary of the method: (§1)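 Zn2+-removal inactivation of purified VIM-1 or VIM-13, tested with varied concentrations of EDTA, dipicolinic acid or 1,10-o-phenanthroline. Enzyme and chelator were incubated 10 min at 20°C in 50 mM HEPES pH 7.5 with 20 μg/ml BSA, then 100 μM imipenem hydrolysis was measured as the reporter. IC50 is the chelator level halving hydrolytic activity.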

[2] = target: Class B carbapenemase VIM-13 (Pseudomonas aeruginosa, UniProt Q2HY42); assay: Inhibition of Pseudomonas aeruginosa VIM-13 beta-lactamase after 10 mins; summary of the method: as §1
[3] = system: Pseudomonas aeruginosa; assay: Antimicrobial activity against Pseudomonas aeruginosa isolate PA-SD2 harboring blaVIM-1 gene by Etest method; type: functional
[4] = system: Pseudomonas aeruginosa; assay: Antimicrobial activity against Pseudomonas aeruginosa isolate PA-SL2 harboring blaVIM-13 gene by Etest method; type: functional
[5] = system: Pseudomonas aeruginosa; assay: Antimicrobial activity against Pseudomonas aeruginosa PAO1 harboring pUCP carrying VIM-1 gene by Etest method; type: functional
Summary of the method: (§2)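 Etest MICs of piperacillin, piperacillin-tazobactam, ceftazidime, cefepime, cefotaxime, aztreonam, imipenem and meropenem, run per manufacturer's recommendations. Strains were E. coli XL1-Blue or P. aeruginosa PAO1 carrying pUCP24-derived plasmids with blaVIM-1 or blaVIM-13 (cloned by EcoRI) inserted in the lacZ-promoter orientation. E. coli transformants were selected on 10 μg/ml gentamicin MacConkey agar; PAO1 electroporants were selected on 50 μg/ml gentamicin LB agar.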

[6] = system: Pseudomonas aeruginosa; assay: Antimicrobial activity against Pseudomonas aeruginosa PAO1 harboring pUCP carrying VIM-13 gene by Etest method; type: functional; summary of the method: as §2
[7] = system: Pseudomonas aeruginosa; assay: Antimicrobial activity against Pseudomonas aeruginosa PAO1 by Etest method; type: functional
[8] = system: Escherichia coli; assay: Antimicrobial activity against Escherichia coli XL1-Blue harboring pUCP carrying VIM-1 gene by Etest method; type: functional; summary of the method: as §2
[9] = system: Escherichia coli; assay: Antimicrobial activity against Escherichia coli XL1-Blue harboring pUCP carrying VIM-13 gene by Etest method; type: functional; summary of the method: as §2
[10] = system: Escherichia coli; assay: Antimicrobial activity against Escherichia coli XL1-Blue by Etest method; type: functional
[11] = system: Escherichia coli; assay: Antimicrobial activity against Escherichia coli XL1-Blue harboring pGEM-T carrying aacA4 gene by Etest method; type: functional
[12] = system: Escherichia coli; assay: Antimicrobial activity against Escherichia coli XL1-Blue harboring pGEM-T carrying aacA4 Ala108Thr mutant gene by Etest method; type: functional
[13] = system: CC(=O)OCC1=C(C(=O)O)N2C(=O)[C@@H](NC(=O)Cc3cccs3)[C@H]2SC1; assay: (§3) Activity of Pseudomonas aeruginosa VIM-1 beta-lactamase
Summary of the method: (§4)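 GST-fused VIM-1 lacking signal peptide, purified, dialyzed in 50 mM HEPES pH 7.5 with 50 μM ZnSO4. Beta-lactam hydrolysis followed spectrophotometrically at 25°C in 50 mM HEPES pH 7.5, 50 μM ZnSO4, 20 μg/ml BSA.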

[14] = system: CC(C)(O/N=C(\C(=O)N[C@@H]1C(=O)N2C(C(=O)[O-])=C(C[n+]3ccccc3)CS[C@H]12)c1csc(N)n1)C(=O)O; assay: as §3; summary of the method: as §4
[15] = system: CC1(C)S[C@@H]2[C@H](NC(=O)Cc3ccccc3)C(=O)N2[C@H]1C(=O)O; assay: as §3; summary of the method: as §4
[16] = system: CC1(C)S[C@@H]2[C@H](NC(=O)[C@H](N)c3ccccc3)C(=O)N2[C@H]1C(=O)O; assay: as §3; summary of the method: as §4
[17] = system: CCN1CCN(C(=O)N[C@@H](C(=O)N[C@@H]2C(=O)N3[C@@H]2SC(C)(C)[C@@H]3C(=O)O)c2ccccc2)C(=O)C1=O; assay: as §3; summary of the method: as §4
[18] = system: CO/N=C(\C(=O)N[C@@H]1C(=O)N2C(C(=O)O)=C(COC(C)=O)CS[C@H]12)c1csc(N)n1; assay: as §3; summary of the method: as §4
[19] = system: CO/N=C(\C(=O)N[C@@H]1C(=O)N2C(C(=O)O)=C(COC(N)=O)CS[C@H]12)c1ccco1; assay: as §3; summary of the method: as §4
[20] = system: C[C@@H](O)[C@H]1C(=O)N2C(C(=O)O)=C(S[C@@H]3CN[C@H](C(=O)N(C)C)C3)[C@H](C)[C@H]12; assay: as §3; summary of the method: as §4
[21] = system: CC(=O)OCC1=C(C(=O)O)N2C(=O)[C@@H](NC(=O)Cc3cccs3)[C@H]2SC1; assay: (§5) Ratio of Kcat to Km for Pseudomonas aeruginosa VIM-1 beta-lactamase; summary of the method: as §4
[22] = system: CC(C)(O/N=C(\C(=O)N[C@@H]1C(=O)N2C(C(=O)[O-])=C(C[n+]3ccccc3)CS[C@H]12)c1csc(N)n1)C(=O)O; assay: as §5; summary of the method: as §4
[23] = system: CC1(C)S[C@@H]2[C@H](NC(=O)[C@H](N)c3ccccc3)C(=O)N2[C@H]1C(=O)O; assay: as §5; summary of the method: as §4
[24] = system: CCN1CCN(C(=O)N[C@@H](C(=O)N[C@@H]2C(=O)N3[C@@H]2SC(C)(C)[C@@H]3C(=O)O)c2ccccc2)C(=O)C1=O; assay: as §5; summary of the method: as §4
[25] = system: C[C@@H](O)[C@H]1C(=O)N2C(C(=O)O)=C(S[C@@H]3CN[C@H](C(=O)N(C)C)C3)[C@H](C)[C@H]12; assay: as §5; summary of the method: as §4
[26] = system: CC(=O)OCC1=C(C(=O)O)N2C(=O)[C@@H](NC(=O)Cc3cccs3)[C@H]2SC1; details: Pseudomonas aeruginosa
[27] = system: CC(C)(O/N=C(\C(=O)N[C@@H]1C(=O)N2C(C(=O)[O-])=C(C[n+]3ccccc3)CS[C@H]12)c1csc(N)n1)C(=O)O; details: Pseudomonas aeruginosa
[28] = system: CC1(C)S[C@@H]2[C@H](NC(=O)Cc3ccccc3)C(=O)N2[C@H]1C(=O)O; details: Pseudomonas aeruginosa
[29] = system: CC1(C)S[C@@H]2[C@H](NC(=O)[C@H](N)c3ccccc3)C(=O)N2[C@H]1C(=O)O; details: Pseudomonas aeruginosa
[30] = system: CCN1CCN(C(=O)N[C@@H](C(=O)N[C@@H]2C(=O)N3[C@@H]2SC(C)(C)[C@@H]3C(=O)O)c2ccccc2)C(=O)C1=O; details: Pseudomonas aeruginosa
[31] = system: CO/N=C(\C(=O)N[C@@H]1C(=O)N2C(C(=O)O)=C(COC(C)=O)CS[C@H]12)c1csc(N)n1; details: Pseudomonas aeruginosa
[32] = system: CO/N=C(\C(=O)N[C@@H]1C(=O)N2C(C(=O)O)=C(COC(N)=O)CS[C@H]12)c1ccco1; details: Pseudomonas aeruginosa
[33] = system: C[C@@H](O)[C@H]1C(=O)N2C(C(=O)O)=C(S[C@@H]3CN[C@H](C(=O)N(C)C)C3)[C@H](C)[C@H]12; details: Pseudomonas aeruginosa
[34] = system: CC(=O)OCC1=C(C(=O)O)N2C(=O)[C@@H](NC(=O)Cc3cccs3)[C@H]2SC1; details: Pseudomonas aeruginosa; remark: listed apart in the source
[35] = system: CC(C)(O/N=C(\C(=O)N[C@@H]1C(=O)N2C(C(=O)[O-])=C(C[n+]3ccccc3)CS[C@H]12)c1csc(N)n1)C(=O)O; details: Pseudomonas aeruginosa; remark: listed apart in the source
[36] = system: CC1(C)S[C@@H]2[C@H](NC(=O)Cc3ccccc3)C(=O)N2[C@H]1C(=O)O; details: Pseudomonas aeruginosa; remark: listed apart in the source
[37] = system: CC1(C)S[C@@H]2[C@H](NC(=O)[C@H](N)c3ccccc3)C(=O)N2[C@H]1C(=O)O; details: Pseudomonas aeruginosa; remark: listed apart in the source
[38] = system: CCN1CCN(C(=O)N[C@@H](C(=O)N[C@@H]2C(=O)N3[C@@H]2SC(C)(C)[C@@H]3C(=O)O)c2ccccc2)C(=O)C1=O; details: Pseudomonas aeruginosa; remark: listed apart in the source
[39] = system: CO/N=C(\C(=O)N[C@@H]1C(=O)N2C(C(=O)O)=C(COC(C)=O)CS[C@H]12)c1csc(N)n1; details: Pseudomonas aeruginosa; remark: listed apart in the source
[40] = system: CO/N=C(\C(=O)N[C@@H]1C(=O)N2C(C(=O)O)=C(COC(N)=O)CS[C@H]12)c1ccco1; details: Pseudomonas aeruginosa; remark: listed apart in the source
[41] = system: C[C@@H](O)[C@H]1C(=O)N2C(C(=O)O)=C(S[C@@H]3CN[C@H](C(=O)N(C)C)C3)[C@H](C)[C@H]12; details: Pseudomonas aeruginosa; remark: listed apart in the source

Molecule: O=C(O)CN(CCN(CC(=O)O)CC(=O)O)CC(=O)O [EDETIC ACID]
- IC50 [1]: 9.3 µM
- IC50 [2]: 253 µM

Molecule: C[C@@H](O)[C@H]1C(=O)N2C(C(=O)O)=C(SCCNC=N)C[C@H]12 [IMIPENEM ANHYDROUS]
- MIC [3]: > 32 µg/mL
- MIC [4]: 24 µg/mL (≈ 80.2 µM)
- MIC [5]: > 32 µg/mL
- MIC [6]: > 32 µg/mL
- MIC [7]: 1.5 µg/mL (≈ 5.01 µM)
- MIC [8]: 1 µg/mL (≈ 3.34 µM)
- MIC [9]: 1 µg/mL (≈ 3.34 µM)
- MIC [10]: 0.25 µg/mL (≈ 0.835 µM)

Molecule: C[C@@H](O)[C@H]1C(=O)N2C(C(=O)O)=C(S[C@@H]3CN[C@H](C(=O)N(C)C)C3)[C@H](C)[C@H]12 [MEROPENEM]
- MIC [3]: > 32 µg/mL
- MIC [4]: 12 µg/mL (≈ 31.3 µM)
- MIC [5]: > 32 µg/mL
- MIC [6]: > 32 µg/mL
- MIC [7]: 0.38 µg/mL (≈ 0.991 µM)
- MIC [8]: 0.25 µg/mL (≈ 0.652 µM)
- MIC [9]: 0.19 µg/mL (≈ 0.495 µM)
- MIC [10]: 0.064 µg/mL (≈ 0.167 µM)

Molecule: c1cnc2c(c1)ccc1cccnc12 [PHENANTHROLINE]
- IC50 [1]: 73 µM
- IC50 [2]: 69.3 µM

Molecule: NC[C@H]1O[C@H](O[C@H]2[C@H](O)[C@@H](O[C@H]3O[C@H](CO)[C@@H](O)[C@H](N)[C@H]3O)[C@H](N)C[C@@H]2N)[C@H](N)C[C@@H]1O [TOBRAMYCIN]
- MIC [3]: 16 µg/mL (≈ 34.2 µM)
- MIC [4]: 48 µg/mL (≈ 103 µM)
- MIC [11]: 2 µg/mL (≈ 4.28 µM)
- MIC [12]: 2 µg/mL (≈ 4.28 µM)
- MIC [10]: 0.25 µg/mL (≈ 0.535 µM)

Molecule: Beta-lactamase VIM-1 (Pseudomonas aeruginosa) (from UniProt Q9XAY4)
- Km [13]: 135 µM
- kcat [13]: 449 s⁻¹
- Km [14]: 1130 µM
- kcat [14]: 42 s⁻¹
- Km [15]: 1300 µM
- kcat [15]: 418 s⁻¹
- Km [16]: 1740 µM
- kcat [16]: 307 s⁻¹
- Km [17]: 1380 µM
- kcat [17]: 374 s⁻¹
- Km [18]: 285 µM
- kcat [18]: 204 s⁻¹
- Km [19]: 148 µM
- kcat [19]: 239 s⁻¹
- Km [20]: 72 µM
- kcat [20]: 20 s⁻¹
- kcat/Km [21]: 3.3e+06 M⁻¹ s⁻¹
- kcat/Km [22]: 3.7 M⁻¹ s⁻¹
- kcat/Km [23]: 180000 M⁻¹ s⁻¹
- kcat/Km [24]: 270000 M⁻¹ s⁻¹
- kcat/Km [25]: 280000 M⁻¹ s⁻¹

Molecule: Class B carbapenemase VIM-13 (Pseudomonas aeruginosa) (from UniProt Q2HY42)
- Km [26]: 76 µM
- kcat [26]: 656 s⁻¹
- Km [27]: 509 µM
- kcat [27]: 10 s⁻¹
- Km [28]: 1130 µM
- kcat [28]: 757 s⁻¹
- Km [29]: 197 µM
- kcat [29]: 67 s⁻¹
- Km [30]: 729 µM
- kcat [30]: 362 s⁻¹
- Km [31]: 233 µM
- kcat [31]: 612 s⁻¹
- Km [32]: 56 µM
- kcat [32]: 283 s⁻¹
- Km [33]: 15.5 µM
- kcat [33]: 9 s⁻¹
- kcat/Km [34]: 8.6e+06 M⁻¹ s⁻¹
- kcat/Km [35]: 1.9 M⁻¹ s⁻¹
- kcat/Km [36]: 670000 M⁻¹ s⁻¹
- kcat/Km [37]: 340000 M⁻¹ s⁻¹
- kcat/Km [38]: 490000 M⁻¹ s⁻¹
- kcat/Km [39]: 2.6e+06 M⁻¹ s⁻¹
- kcat/Km [40]: 5e+06 M⁻¹ s⁻¹
- kcat/Km [41]: 592000 M⁻¹ s⁻¹

Molecule: GENTAMICIN
- MIC [3]: 48 µg/mL
- MIC [4]: > 256 µg/mL
- MIC [11]: 1 µg/mL
- MIC [12]: 1 µg/mL
- MIC [10]: 0.19 µg/mL
